Data on one molecule can be found in ChEMBL document CHEMBL1909575, “Novel natural product-based cinnamates and their thio and thiono analogs as potent inhibitors of cell adhesion molecules on human endothelial cells” (Eur J Med Chem, 2011).

In general, inhibition refers to the relative decrease from the control value, in per cent. What is called IC50 is the concentration needed to halve the response being measured. In general, pIC50 refers to the negative decadic logarithm of the IC50, by convention in mol/L. Lower therefore signals a high IC50.

Data set [1] relates to HUVEC. Briefly: Antiinflammatory activity against TNF-alpha-induced neutrophil adhesion in HUVEC pretreated for 2 hrs before TNFalpha challenge measured after 6 hrs by calorimetric analysis. The following applies: Homo sapiens. In kind it is functional, cell-based. In outline:
(§1)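 A confluent endothelial monolayer was pretreated ±compound for 2 h, then given TNF-α (10 ng/mL) for 6 h. Neutrophils from healthy donor blood (dextran sedimentation, Ficoll-Hypaque, hypotonic RBC lysis; 6 × 10^4/well) were added for 1 h at 37 °C under static conditions. After washing, bound cells were detected with OPD/CTAB/aminotriazole substrate at A490. Mean ± SD of 3 independent experiments.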

The nature of data set [2]: Cytotoxicity against HUVEC assessed as maximum tolerated dose for >95% cell viability after 24 hrs by MTT assay. In kind it is cell-based. The following applies: human, HUVEC cells; read-out: MTD. The procedure, abridged:
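Primary human umbilical vein endothelial cells (mild trypsinization), grown in M-199 with 15% heat-inactivated FCS, endothelial cell growth factor and heparin, 5% CO2. Cells attached overnight, then exposed to compounds or DMSO (0.25%) for 24 h; MTT (5 mg/mL in PBS) 4 h, formazan dissolved in DMSO, absorbance 570 nm. Also checked by trypan blue exclusion. Value is highest concentration giving >95% viability; ≥3 experiments in triplicate.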

The test system of data set [3] is HUVEC. Briefly: Antiinflammatory activity against LPS-induced E-selectin protein expression in HUVEC at 2.5 to 20 ug/ml pretreated for 2 hrs before LPS challenge measured after 4 hrs by whole cell ELISA. It is filed as functional, cell-based. Particulars: Homo sapiens. In outline:
(§2)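 Primary human umbilical cord endothelial cells (isolated by mild trypsinization, grown in M-199 with 15% heat-inactivated FCS, endothelial cell growth factor, heparin) pre-incubated 2 h with compound, then LPS ([…]) for 4 h (E-selectin) or 16 h (VCAM-1). Cells fixed with 1.0% glutaraldehyde, blocked with 3.0% milk, primary antibody overnight at 4 °C, peroxidase secondary, o-phenylenediamine substrate at pH 4.5, absorbance 490 nm.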
For orientation: An ELISA detects its analyte on a solid surface through an enzyme-linked reagent.

In data set [4] the test system is HUVEC. The experiment in a line: Antiinflammatory activity against TNF-alpha-induced ICAM1 protein expression in HUVEC at 20 ug/ml pretreated for 2 hrs before TNFalpha challenge measured after 16 hrs by flow cytometry. In kind it is functional. The following applies: Homo sapiens. The procedure, abridged:
(§3)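 Endothelial cells were treated ±compound ([…]) for 2 h, then TNF-α (10 ng/mL). E-selectin was read at 4 h, ICAM-1 and VCAM-1 at 16 h. Cells were dislodged, stained with specific or control IgG antibody (30 min, 4 °C) and then FITC anti-mouse IgG. Autofluorescence was subtracted and mean fluorescence intensity taken from three independent experiments.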
(In general: In flow cytometry, cells or beads pass a laser one at a time.)

Data set [5] relates to HUVEC. The experiment in a line: Antiinflammatory activity against LPS-induced VCAM-1 protein expression in HUVEC pretreated for 2 hrs before LPS challenge measured after 16 hrs by whole cell ELISA. It is filed as functional, cell-based. The following applies: Homo sapiens. The procedure, abridged:
as §2

In data set [6] the test system is HUVEC. The experiment in a line: Antiinflammatory activity against TNF-alpha-induced E-selectin protein expression in HUVEC at 2.5 to 20 ug/ml pretreated for 2 hrs before TNFalpha challenge measured after 4 hrs by whole cell ELISA. The following applies: Homo sapiens. It is filed as functional, cell-based. The procedure, abridged:
(§4)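 Primary umbilical cord endothelial cells were pre-incubated 2 h with or without compound, then TNF-α (10 ng/mL) for 16 h (ICAM-1, VCAM-1) or 4 h (E-selectin). Whole-cell ELISA: glutaraldehyde fixation, milk block, primary antibody overnight at 4 °C, peroxidase secondary, OPD substrate, A490. IC50 read from %inhibition vs log concentration plots of three independent experiments. Single-level values were taken at the highest concentration giving >95% viability (MTT, 24 h).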

For data set [7], the system named is HUVEC. The experiment in a line: Antiinflammatory activity against TNF-alpha-induced ICAM1 protein expression in HUVEC at maximum tolerated dose pretreated for 2 hrs before TNFalpha challenge measured after 16 hrs by whole cell ELISA. In kind it is functional, Homo sapiens. The procedure, abridged:
as §4

Data set [8] concerns HUVEC. Briefly: Antiinflammatory activity against TNF-alpha-induced ICAM1 protein expression in HUVEC pretreated for 2 hrs before TNFalpha challenge measured after 16 hrs by whole cell ELISA. It is filed as functional, cell-based. The following applies: Homo sapiens. The procedure, abridged:
as §4

The subject of data set [9] is HUVEC. The experiment in a line: Antiinflammatory activity against TNF-alpha-induced E-selectin protein expression in HUVEC at 20 ug/ml pretreated for 2 hrs before TNFalpha challenge measured after 4 hrs by flow cytometry. The following applies: Homo sapiens. It is filed as functional. The procedure, abridged:
as §3

Data set [10] can be described thus: Antiinflammatory activity against TNF-alpha-induced VCAM-1 protein expression in HUVEC by ELISA.
Data set [11] concerns HUVEC. The experiment in a line: Antiinflammatory activity against TNF-alpha-induced neutrophil adhesion in HUVEC at 2.5 to 20 ug/ml pretreated for 2 hrs before TNFalpha challenge measured after 6 hrs by calorimetric analysis. In kind it is functional, Homo sapiens. The procedure, abridged: as §1
In data set [12] the test system is HUVEC. The experiment in a line: Antiinflammatory activity against TNF-alpha-induced VCAM-1 protein expression in HUVEC at 20 ug/ml pretreated for 2 hrs before TNFalpha challenge measured after 16 hrs by flow cytometry. In kind it is functional. The following applies: Homo sapiens. The procedure, abridged:
as §3

Data set [13] concerns HUVEC. Briefly: Antiinflammatory activity against TNF-alpha-induced VCAM-1 protein expression in HUVEC pretreated for 2 hrs before TNFalpha challenge measured after 16 hrs by whole cell ELISA. In kind it is functional, cell-based. Particulars: Homo sapiens. In outline: as §4

Structures are written as SMILES. pIC50: −log10 of the molar value. ≈ marks a conversion by molar mass, not a printed value. Calls of active or inactive are those of the source. The rule behind the calls is not given here.

As for `CCOC(=S)/C=C/c1cc(OC)c(OC)c(OC)c1`, the inhibition entry in the data set with HUVEC [1], in the data set on HUVEC [8] and in the data set on HUVEC [13] was “Dose-dependent effect” throughout. In addition, the MNTC at 24 h in data set [2] was found to be 20 µg/mL. Besides, the inhibition result in the data set on HUVEC [3], with HUVEC [5] and with HUVEC [6] was “Active” each time. Moreover, the inhibition at 20 µg/mL in the data set with HUVEC [4], with HUVEC [9] and in the data set with HUVEC [12] was above 95% in each case. In addition, the “inhibition (INH)” value in the data set with HUVEC [7] is recorded as 95%; in the data set with HUVEC [11], above 95%. For the same molecule, in the data set with HUVEC [8], the IC50 was 10 µg/mL (≈ 35.4 µM). The same molecule showed a negative logarithm of the IC50 (pIC50) in data set [10] of 4.40.
